From ChEMBL document CHEMBL1140080, “Adamantyl-substituted retinoid-derived molecules that interact with the orphan nuclear receptor small heterodimer partner: effects of replacing the 1-adamantyl or hydroxyl group on inhibition of cancer cell growth, induction of cancer cell apoptosis, and inhibition of SRC homology 2 …” (J Med Chem, 2008)

Tests used:
[1] = Induction of apoptosis in human HL60R cells at 1.0 uM after 24 hrs by acridine orange staining; format: functional
Summary of the method: (§1)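 KG-1, HL-60R (24 h) or MDA-MB-231 (96 h) cells in 5% FBS medium attached overnight, then were treated with analogue in Me2SO or vehicle (final 0.1% Me2SO). Apoptotic cells were scored by acridine orange staining on at least three replicates. Tested concentrations were 0.1–5.0 μM, plus 25 μM for KG-1.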

[2] = Induction of apoptosis in human HL60R cells at 0.1 uM after 24 hrs by acridine orange staining; format: functional; summary of the method: as §1
[3] = Growth inhibition of HMVE cells after 72 hrs by alamar blue method; format: cell-based; settings: Homo sapiens
[4] = Growth inhibition of HMVE cells at 0.5 uM after 72 hrs by alamar blue method; format: cell-based; settings: human; for inhibition at 72 h, 0.5 µM: HMVE cells, read-out: GI
[5] = system: MDA-MB-231; experiment: Induction of apoptosis in human MDA-MB-231 cells at 1.0 uM after 96 hrs by acridine orange staining; format: functional; summary of the method: as §1
[6] = system: MDA-MB-231; experiment: Induction of apoptosis in human MDA-MB-231 cells at 2.0 uM after 96 hrs by acridine orange staining; format: functional; summary of the method: as §1
[7] = system: MDA-MB-231; experiment: Antiproliferative activity against human MDA-MB-231 cells at 5 uM after 72 hrs by MTT assay; format: functional; settings: MDA-MB-231, 72 h
Summary of the method: (§2)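 Cells attached for 24 h, then exposed 72 h to analogue in Me2SO or Me2SO alone (final Me2SO 0.1%), with media and compound renewed after 48 h. Viable cells were measured by MTS tetrazolium reduction in three replicates. Top concentration tested per compound was 2.5, 5, 10, 20 or 100 μM.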

[8] = system: KG-1; experiment: Induction of apoptosis in human KG1 cells at 1.0 uM […] by acridine orange staining; format: functional
[9] = system: DU-145; experiment: Antiproliferative activity against human DU145 cells after 72 hrs by MTT assay; format: functional, cell-based; settings: DU-145, 72 h; summary of the method: as §2
[10] = system: KG-1; experiment: Induction of apoptosis in human KG1 cells at 5.0 uM […] by acridine orange staining; format: functional
[11] = Antiproliferative activity against human H292 cells after 72 hrs by MTT assay; format: functional, cell-based; settings: NCI-H292, 72 h; summary of the method: as §2
[12] = system: DU-145; experiment: Antiproliferative activity against human DU145 cells at 5 uM after 72 hrs by MTT assay; format: functional; settings: DU-145, 72 h; summary of the method: as §2
[13] = system: MDA-MB-231; experiment: Antiproliferative activity against human MDA-MB-231 cells after 72 hrs by MTT assay; format: functional, cell-based; settings: MDA-MB-231, 72 h; summary of the method: as §2
[14] = Antiproliferative activity against human KG1 AML cells after 48 hrs by MTT assay; format: functional, cell-based; settings: in the assay text read “by hemocytometer cell counting” for “by MTT assay”
Summary of the method: (§3)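 KG-1 cells in 5% FBS medium attached overnight, then treated 48 h with analogue in Me2SO or Me2SO alone (final 0.1%). Cells were harvested and counted by hemocytometer in triplicate wells. Highest concentration evaluated was 5 μM.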

[15] = molecular target: T1, Tyrosine-protein phosphatase non-receptor type 11 (Homo sapiens, UniProt Q06124); experiment: Inhibition of SHP2 overexpressed in human KG1 cells; format: cell-based, KG-1
T1 sequence (Q06124 whole entry): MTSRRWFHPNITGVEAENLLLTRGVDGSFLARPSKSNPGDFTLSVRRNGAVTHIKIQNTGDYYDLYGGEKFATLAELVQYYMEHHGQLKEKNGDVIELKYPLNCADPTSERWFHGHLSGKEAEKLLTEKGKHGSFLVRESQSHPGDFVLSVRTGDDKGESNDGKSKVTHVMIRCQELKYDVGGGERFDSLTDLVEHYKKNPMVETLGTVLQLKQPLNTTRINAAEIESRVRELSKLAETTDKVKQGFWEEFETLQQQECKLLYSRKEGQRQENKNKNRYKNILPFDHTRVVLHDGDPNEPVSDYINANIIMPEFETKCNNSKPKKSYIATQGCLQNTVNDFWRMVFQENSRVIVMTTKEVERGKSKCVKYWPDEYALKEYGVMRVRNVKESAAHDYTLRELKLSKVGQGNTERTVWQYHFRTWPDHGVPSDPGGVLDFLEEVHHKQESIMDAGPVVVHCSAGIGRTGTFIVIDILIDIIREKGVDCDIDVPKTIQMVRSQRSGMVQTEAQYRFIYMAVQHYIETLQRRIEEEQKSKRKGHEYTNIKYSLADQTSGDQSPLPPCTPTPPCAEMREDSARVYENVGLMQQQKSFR
Summary of the method: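 Shp-2 PTP activity was measured as hydrolysis of the fluorogenic substrate 6,8-difluoro-4-methylumbelliferyl phosphate in the presence of analogue in Me2SO or Me2SO alone (final concentration 5%).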

[16] = Antiproliferative activity against human H292 cells at 5 uM after 72 hrs by MTT assay; format: functional; settings: NCI-H292, 72 h; summary of the method: as §2
[17] = Antiproliferative activity against human KG1 AML cells at 5 uM after 48 hrs by MTT assay; format: functional; settings: in the assay text read “by hemocytometer cell counting” for “by MTT assay”; summary of the method: as §3
[18] = molecular target: T2, Nuclear receptor subfamily 0 group B member 2 (Homo sapiens) (UniProt Q15466); experiment: Displacement of [5,5'-3H2]AHPN from human recombinant GST-SHP at 50 uM by liquid scintillation counting relative to 3-Cl-AHPC
T2 sequence (whole entry): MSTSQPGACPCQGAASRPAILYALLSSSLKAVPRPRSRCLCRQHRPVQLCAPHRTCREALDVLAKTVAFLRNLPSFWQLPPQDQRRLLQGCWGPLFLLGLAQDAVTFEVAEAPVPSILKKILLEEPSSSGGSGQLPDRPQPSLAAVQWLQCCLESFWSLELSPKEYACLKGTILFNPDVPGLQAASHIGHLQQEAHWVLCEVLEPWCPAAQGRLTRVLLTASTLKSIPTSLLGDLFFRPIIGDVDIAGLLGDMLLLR
Summary of the method: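 Recombinant GST–human SHP was bound to glutathione–Sepharose beads and incubated 2 h with 5 nM [5,5′-3H2]AHPN with or without competitor (1.0, 5.0 or 50 μM). Beads were washed twice and counted. Displacement was expressed relative to 50 μM 3-Cl-AHPC set as 100%.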

[19] = system: KG-1; experiment: Induction of apoptosis in human KG1 cells after 48 hrs by acridine orange staining; format: functional, cell-based; settings: KG-1, 48 h

Compound	Activity [1] [%]	Activity [2] [%]	IC50 [3] [µM]	inhibition at 72 h, 0.5 µM [4] [%]	Activity [5] [%]	further results
O=C(O)c1ccc2cc(-c3ccc(O)c(C4C5CC6CC(C5)CC4C6)c3)ccc2c1 (centres undefined)	0	0	> 0.5	35	–	–
CC1(C)CCC(C)(C)c2cc(-c3cc(-c4ccc(/C=C/C(=O)O)cc4)ccc3O)ccc21	0	–	–	–	–	–
COc1cc(-c2ccc3cc(C(=O)O)ccc3c2C)ccc1O	7	-4	–	–	5	Activity [6]: 7%
Cc1c(-c2ccc(O)c(C34CC5CC(CC(C5)C3)C4)c2)ccc2cc(C(=O)O)ccc12	70	29	0.34	65	28	Activity [6]: 43%
CC1(C)CCC(C)(C)c2cc(-c3ccc4cc(C(=O)O)ccc4c3)c(CO)cc21	–	–	–	–	0	–
O=C(O)c1ccc2cc(-c3ccc(O)c([C@@H]4CCC[C@H]5CCCCC54)c3)ccc2c1 (some centres undefined)	0	–	> 0.5	10	–	–
CC(C)=CCC/C(C)=C\Cc1cc(-c2ccc3cc(C(=O)O)ccc3c2)ccc1O	0	–	–	–	–	–
CC1(c2cc(-c3ccc(/C=C/C(=O)O)cc3Cl)ccc2O)CCCCC1	–	–	–	–	–	inhibition at 5 µM [7]: 9%; Activity [8]: 0%; IC50 [9]: 8 µM; Activity [10]: 0%; IC50 [11]: 3.9 µM; inhibition at 5 µM [12]: 32%; IC50 [13]: > 5 µM; IC50 [14]: > 5 µM; IC50 [15]: 6.4 µM; inhibition at 5 µM [16]: 63%; Activity [17]: 0%
O=C(O)/C=C/c1ccc(-c2ccc(O)c(C3C4CC5CC(C4)CC3C5)c2)cc1 (centres undefined)	90	2	–	–	20	Activity [6]: 47%
O=C(O)c1ccc2cc(-c3ccc(O)c(C45CC6CC(CC(C6)C4)C5)c3)ccc2c1 [O-DEMETHYLATED ADAPALENE]	98	73	–	–	26	Activity [6]: 46%
CC(=O)Nc1ccc(-c2ccc(/C=C/C(=O)O)cc2Cl)cc1C12CC3CC(CC(C3)C1)C2	–	–	–	–	–	inhibition at 5 µM [7]: -5%; Activity [8]: 3%; IC50 [9]: 5 µM; Activity [10]: 7%; IC50 [11]: > 5 µM; inhibition at 5 µM [12]: 8%; IC50 [13]: > 5 µM; IC50 [14]: > 5 µM; IC50 [15]: 4.55 µM; inhibition at 5 µM [16]: 13%; Activity [17]: 25%; Activity [18]: 47%
CCCCC[C@@H]1CC2(c3cc(-c4ccc(/C=C/C(=O)O)cc4)ccc3O)CCC1CC2	0	0	–	–	–	–
Nc1ccc(-c2ccc(/C=C/C(=O)O)cc2Cl)cc1C12CC3CC(CC(C3)C1)C2	–	–	–	–	–	inhibition at 5 µM [7]: 61%; Activity [8]: 10%; IC50 [9]: 1.3 µM; IC50 [11]: 6 µM; inhibition at 5 µM [12]: 79%; IC50 [19]: 9.3 µM; IC50 [13]: 4 µM; IC50 [14]: 5 µM; IC50 [15]: 1.83 µM; inhibition at 5 µM [16]: 45%; Activity [17]: 50%; Activity [18]: 61%
CC1(C)CC(c2cc(-c3ccc4cc(C(=O)O)ccc4c3)ccc2O)CC(C)(C)C1	60	26	0.5	50	10	Activity [6]: 49%
Cc1c(-c2ccc(O)c(-c3ccc4c(c3)C(C)(C)CCC4(C)C)c2)ccc2cc(C(=O)O)ccc12	0	0	0.6	60	–	–
COc1cc(-c2ccc3cc(C(=O)O)ccc3c2)ccc1C12CC3CC(CC(C3)C1)C2	0	–	–	–	–	–
COCCOCOc1ccc(-c2ccc3cc(C(=O)O)ccc3c2)cc1C12CC3CC(CC(C3)C1)C2	21	–	–	–	–	–

Compound	Activity [1] [%]	Activity [2] [%]	IC50 [3] [µM]	inhibition at 72 h, 0.5 µM [4] [%]	Activity [5] [%]	further results
CC(c1cc(-c2ccc3cc(C(=O)O)ccc3c2)ccc1O)C12CC3CC(CC(C3)C1)C2 (centres undefined)	0	–	> 0.5	30	–	–
CC1C2(c3cc(-c4ccc(/C=C/C(=O)O)cc4)ccc3O)CCC(C2)C1(C)C (centres undefined)	2	2	> 0.5	–	–	growth inhibition (GI) ([4]; hmve, 72 h, 0.5 µM): 40%
CC(C)(C)c1cc(-c2ccc3cc(C(=O)O)ccc3c2)ccc1O	–	–	> 0.5	10	–	–
COc1ccc(-c2ccc3cc(C(=O)O)ccc3c2)cc1C12CC3CC(CC(C3)C1)C2	95	3	–	–	–	–
O=C(O)c1ccc2cc(-c3ccc(O)c([C@@H]4CC[C@@H]5CCCC[C@H]5C4)c3)ccc2c1	0	–	> 0.5	0	–	–
O=C(O)c1ccc2c(Cl)c(-c3ccc(O)c(C45CC6CC(CC(C6)C4)C5)c3)ccc2c1	94	62	> 0.5	45	21	Activity [6]: 41%
O=C(O)c1ccc2cc(-c3cc(O)c(O)c(C45CC6CC(CC(C6)C4)C5)c3)ccc2c1	–	–	–	–	0	–
Cc1cc(C)c(-c2cc(-c3ccc4cc(C(=O)O)ccc4c3C)ccc2O)c(C)c1	0	0	> 0.5	17	–	–
O=C(O)c1ccc2cc(-c3cc(C45CC6CC(CC(C6)C4)C5)ccc3O)ccc2c1	–	–	–	–	0	–
O=C(O)c1ccc2cc(-c3cc(O)cc(C45CC6CC(CC(C6)C4)C5)c3)ccc2c1	–	–	–	–	0	–
O=C(O)/C=C/c1ccc(-c2ccc(O)c(C34CC5CC(CC(C5)C3)C4)c2)cc1 [ADAROTENE]	98	–	0.1	90	53	Activity [6]: 58%
COc1cc(-c2ccc3cc(C(=O)O)ccc3c2)cc(C23CC4CC(CC(C4)C2)C3)c1	–	–	–	–	20	–
O=C(O)c1ccc2cc(-c3ccc(O)c([C@H]4CCC5CCCC[C@H]5C4)c3)ccc2c1 (some centres undefined)	0	–	–	–	–	–
CC1=C(/C=C/C(C)=C/C=C/C(C)=C/C(=O)O)C(C)(C)CCC1 [TRETINOIN]	0	0	> 0.5	10	0	Activity [6]: 0%
COc1cc(-c2ccc3cc(C(=O)O)ccc3c2)cc(C23CC4CC(CC(C4)C2)C3)c1O	–	–	–	–	0	–
COc1ccc(C23CC4CC(CC(C4)C2)C3)cc1-c1ccc2cc(C(=O)O)ccc2c1	0	–	–	–	–	–
